Data from publication PMC4161153 (Journal of Medicinal Chemistry, 2014).

Columns and labels:
[1] = target: T1, human TLR8 (Homo sapiens, UniProt Q9NR97); test: Human TLR8-specific reporter gene assay; assay type: cell-based; settings: HEK293 cells, NF-κB induction
T1 sequence (Q9NR97 27-1041): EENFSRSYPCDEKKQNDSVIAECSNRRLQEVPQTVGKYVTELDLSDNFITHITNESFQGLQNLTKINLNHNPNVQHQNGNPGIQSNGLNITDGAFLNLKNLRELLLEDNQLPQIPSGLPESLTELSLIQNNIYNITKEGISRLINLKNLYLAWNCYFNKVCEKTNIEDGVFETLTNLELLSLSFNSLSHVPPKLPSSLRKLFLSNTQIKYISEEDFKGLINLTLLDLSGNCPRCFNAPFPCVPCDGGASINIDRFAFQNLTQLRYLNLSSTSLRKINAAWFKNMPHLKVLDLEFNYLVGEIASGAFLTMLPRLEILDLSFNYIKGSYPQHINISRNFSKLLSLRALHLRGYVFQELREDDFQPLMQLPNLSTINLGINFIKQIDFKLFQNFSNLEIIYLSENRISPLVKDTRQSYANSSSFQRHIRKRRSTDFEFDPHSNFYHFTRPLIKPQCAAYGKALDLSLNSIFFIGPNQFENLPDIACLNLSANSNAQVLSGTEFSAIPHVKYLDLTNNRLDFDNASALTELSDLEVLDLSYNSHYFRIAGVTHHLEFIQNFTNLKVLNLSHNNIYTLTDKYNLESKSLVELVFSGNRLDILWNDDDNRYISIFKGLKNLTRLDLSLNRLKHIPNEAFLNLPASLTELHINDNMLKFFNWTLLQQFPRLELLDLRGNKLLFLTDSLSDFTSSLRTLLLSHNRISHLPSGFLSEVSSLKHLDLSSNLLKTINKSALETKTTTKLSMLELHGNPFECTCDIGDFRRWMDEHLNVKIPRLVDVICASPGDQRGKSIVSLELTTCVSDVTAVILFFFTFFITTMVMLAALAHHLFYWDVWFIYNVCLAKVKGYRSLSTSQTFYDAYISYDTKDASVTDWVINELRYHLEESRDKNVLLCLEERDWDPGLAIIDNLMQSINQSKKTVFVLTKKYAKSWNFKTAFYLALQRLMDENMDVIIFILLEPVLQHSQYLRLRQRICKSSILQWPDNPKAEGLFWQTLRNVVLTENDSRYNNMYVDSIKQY

[2] = Chemical stability of the free base; assay type: physicochemical; settings: rapid formation of overoxidized 3-ol derivative 5 via autoxidation
[3] = tested on: natural killer lymphocytes; test: CD69 upregulation by flow cytometry in whole human blood; assay type: cell-based; settings: overnight 37 °C, CD3–CD56+ cells, Figure 4
In short: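 Heparin-anticoagulated whole blood from healthy volunteers was incubated overnight at 37 °C with graded concentrations of test compound, a TLR7-agonist reference or medium. Cells were stained for 30 min at 37 °C in the dark with CD3-PE, CD56-APC and CD69-PE-Cy7. Erythrocytes were lysed and leukocytes fixed in one step. CD69 was read on CD3⁻CD56⁺ NK cells from 100,000 gated events.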

| hTLR8 Agonistic Activity (EC50) [1] | Compound | other results |
| --- | --- | --- |
| abrogated activity | CCCCCn1c(N)nc2c(Cc3ccccc3)cccc21 [Compound 31m, 4-Benzyl-1-pentyl-1H-benzo[d]imidazol-2-amine] | – |
| completely abrogated activity | CCCCOC(=O)n1c(N)nc2ccccc21 [Compound 9, Butyl 2-amino-1H-benzo[d]imidazole-1-carboxylate] | – |
| neither 8d nor 8f were active | Nc1nc2ccccc2n1Cc1ccccc1 [Compound 8d, 1-Benzyl-1H-benzo[d]imidazol-2-amine] | – |
| completely abrogated activity | CCCCCn1c(NC(C)=O)nc2ccccc21 [Compound 10, N-(1-Pentyl-1H-benzo[d]imidazol-2-yl)acetamide] | – |

The next lines start with the compound.

| Compound | hTLR8 Agonistic Activity (EC50) [1] | other results |
| --- | --- | --- |
| NCc1cccc(Cn2c(N)nc3ccccc32)c1 [Compound 8f, 1-(3-(Aminomethyl)benzyl)-1H-benzo[d]imidazol-2-amine] | neither 8d nor 8f were active | – |
| CCCCCn1c(N)nc2c(OCc3ccccc3)cccc21 [Compound 35, 4-Benzyloxy-1-pentyl-1H-benzoimidazol-2-ylamine] | abrogated activity | – |
| CCCCC1C(N)=Nc2ccccc21.Cl (stereo not drawn) [Compound 4] | – | Stability of the compound (free base) [2]: exceedingly unstable |
| CCCCCn1c(N)nc2c(C)cccc21 [Compound 31a, 4-Methyl-1-pentyl-1H-benzo[d]imidazol-2-amine] | – | CD69 upregulation in NK lymphocytes [3]: complete absence of CD69 upregulation |
| CCCCCn1c(N)nc2c(-c3ccccc3)cccc21 [Compound 31l, 1-Pentyl-4-phenyl-1H-benzo[d]imidazol-2-amine] | abrogated activity | – |
